Assay results from ChEMBL document CHEMBL4689842, “EUbOPEN Chemogenomics Library wave 1” (2021).

Tested on: Fibroblast
Assay: Multiplex assay against human fibroblast
Format: toxicity, cell-based
In short: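 Hoechst33342, BioTracker Green Microtubule Cytoskeleton Dye, MitoTracker Red and Annexin V Alexa Fluor 680 were added to live cells at seeding, and imaging on a CQ1 microscope at 37°C and 5% CO2 followed compound addition. Gating by CellPathfinder machine learning separated cells into Hoechst high-intensity objects or normal cells, then normal cells into healthy, pyknosed or fragmented nuclei, then pyknosed cells into mitotic or apoptotic. Per cents of healthy-nucleus cells are reported for the tubulin, mitochondrial-mass and membrane-permeability phenotypes.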

[1] = 12 h, 1 µM, compound concentration 1 uM, replicate 1
[2] = 12 h, 1 µM, compound concentration 1 uM, replicate 2
[3] = 12 h, 10 µM, compound concentration 10 uM, replicate 1
[4] = 12 h, 10 µM, compound concentration 10 uM, replicate 2
[5] = 24 h, 1 µM, compound concentration 1 uM, replicate 1
[6] = 24 h, 1 µM, compound concentration 1 uM, replicate 2
[7] = 24 h, 10 µM, compound concentration 10 uM, replicate 1
[8] = 24 h, 10 µM, compound concentration 10 uM, replicate 2
[9] = 48 h, 1 µM, compound concentration 1 uM, replicate 1
[10] = 48 h, 1 µM, compound concentration 1 uM, replicate 2
[11] = 48 h, 10 µM, compound concentration 10 uM, replicate 1
[12] = 48 h, 10 µM, compound concentration 10 uM, replicate 2

CN(C)C(=O)C(CCN1CCC(O)(c2ccc(Cl)cc2)CC1)(c1ccccc1)c1ccccc1.Cl [LOPERAMIDE HYDROCHLORIDE]
Population Apoptotic (%) [1]: 54%
Population Fragmented Nuclei (%) [1]: 26%
Population Healthy Nuclei (%) [1]: 42%
Population Hoechst High Intensity Objects (%) [1]: 12%
Population Membrane Permeable-Phenotype (%) [1]: 19%
Population Mitochondria Different-Phenotype (%) [1]: 19%
Population Mitotic Cells (%) [1]: 45%
Population Normal (%) [1]: 87%
Population Pyknosed Nuclei (%) [1]: 31%
Population Tubulin-Different-Phenotype (%) [1]: 54%
Total Cell Count [1]: 155
Population Apoptotic (%) [2]: 25%
Population Fragmented Nuclei (%) [2]: 5%
Population Healthy Nuclei (%) [2]: 88%
Population Hoechst High Intensity Objects (%) [2]: 7%
Population Membrane Permeable-Phenotype (%) [2]: 11%
Population Mitochondria Different-Phenotype (%) [2]: 90%
Population Mitotic Cells (%) [2]: 75%
Population Normal (%) [2]: 92%
Population Pyknosed Nuclei (%) [2]: 6%
Population Tubulin-Different-Phenotype (%) [2]: 65%
Total Cell Count [2]: 55
Population Apoptotic (%) [3]: 64%
Population Fragmented Nuclei (%) [3]: 23%
Population Healthy Nuclei (%) [3]: 29%
Population Hoechst High Intensity Objects (%) [3]: 12%
Population Membrane Permeable-Phenotype (%) [3]: 0%
Population Mitochondria Different-Phenotype (%) [3]: 87%
Population Mitotic Cells (%) [3]: 35%
Population Normal (%) [3]: 87%
Population Pyknosed Nuclei (%) [3]: 46%
Population Tubulin-Different-Phenotype (%) [3]: 92%
Total Cell Count [3]: 158
Population Apoptotic (%) [4]: 82%
Population Fragmented Nuclei (%) [4]: 8%
Population Healthy Nuclei (%) [4]: 48%
Population Hoechst High Intensity Objects (%) [4]: 6%
Population Membrane Permeable-Phenotype (%) [4]: 94%
Population Mitochondria Different-Phenotype (%) [4]: 100%
Population Mitotic Cells (%) [4]: 17%
Population Normal (%) [4]: 93%
Population Pyknosed Nuclei (%) [4]: 43%
Population Tubulin-Different-Phenotype (%) [4]: 100%
Total Cell Count [4]: 64
Population Apoptotic (%) [5]: 45%
Population Fragmented Nuclei (%) [5]: 22%
Population Healthy Nuclei (%) [5]: 52%
Population Hoechst High Intensity Objects (%) [5]: 12%
Population Membrane Permeable-Phenotype (%) [5]: 19%
Population Mitochondria Different-Phenotype (%) [5]: 20%
Population Mitotic Cells (%) [5]: 54%
Population Normal (%) [5]: 87%
Population Pyknosed Nuclei (%) [5]: 25%
Population Tubulin-Different-Phenotype (%) [5]: 55%
Total Cell Count [5]: 157
Population Apoptotic (%) [6]: 53%
Population Fragmented Nuclei (%) [6]: 5%
Population Healthy Nuclei (%) [6]: 71%
Population Hoechst High Intensity Objects (%) [6]: 4%
Population Membrane Permeable-Phenotype (%) [6]: 16%
Population Mitochondria Different-Phenotype (%) [6]: 89%
Population Mitotic Cells (%) [6]: 46%
Population Normal (%) [6]: 95%
Population Pyknosed Nuclei (%) [6]: 22%
Population Tubulin-Different-Phenotype (%) [6]: 62%
Total Cell Count [6]: 68
Population Apoptotic (%) [7]: 82%
Population Fragmented Nuclei (%) [7]: 26%
Population Healthy Nuclei (%) [7]: 33%
Population Hoechst High Intensity Objects (%) [7]: 24%
Population Membrane Permeable-Phenotype (%) [7]: 7%
Population Mitochondria Different-Phenotype (%) [7]: 77%
Population Mitotic Cells (%) [7]: 17%
Population Normal (%) [7]: 75%
Population Pyknosed Nuclei (%) [7]: 39%
Population Tubulin-Different-Phenotype (%) [7]: 92%
Total Cell Count [7]: 156
Population Apoptotic (%) [8]: 98%
Population Fragmented Nuclei (%) [8]: 10%
Population Healthy Nuclei (%) [8]: 26%
Population Hoechst High Intensity Objects (%) [8]: 10%
Population Membrane Permeable-Phenotype (%) [8]: 86%
Population Mitochondria Different-Phenotype (%) [8]: 95%
Population Mitotic Cells (%) [8]: 1%
Population Normal (%) [8]: 89%
Population Pyknosed Nuclei (%) [8]: 62%
Population Tubulin-Different-Phenotype (%) [8]: 95%
Total Cell Count [8]: 70
Population Apoptotic (%) [9]: 67%
Population Fragmented Nuclei (%) [9]: 29%
Population Healthy Nuclei (%) [9]: 46%
Population Hoechst High Intensity Objects (%) [9]: 14%
Population Membrane Permeable-Phenotype (%) [9]: 8%
Population Mitochondria Different-Phenotype (%) [9]: 9%
Population Mitotic Cells (%) [9]: 32%
Population Normal (%) [9]: 85%
Population Pyknosed Nuclei (%) [9]: 23%
Population Tubulin-Different-Phenotype (%) [9]: 56%
Total Cell Count [9]: 155
Population Apoptotic (%) [10]: 75%
Population Fragmented Nuclei (%) [10]: 34%
Population Healthy Nuclei (%) [10]: 62%
Population Hoechst High Intensity Objects (%) [10]: 12%
Population Membrane Permeable-Phenotype (%) [10]: 12%
Population Mitochondria Different-Phenotype (%) [10]: 8%
Population Mitotic Cells (%) [10]: 25%
Population Normal (%) [10]: 87%
Population Pyknosed Nuclei (%) [10]: 3%
Population Tubulin-Different-Phenotype (%) [10]: 70%
Total Cell Count [10]: 137
Population Apoptotic (%) [11]: 86%
Population Fragmented Nuclei (%) [11]: 36%
Population Healthy Nuclei (%) [11]: 38%
Population Hoechst High Intensity Objects (%) [11]: 36%
Population Membrane Permeable-Phenotype (%) [11]: 2%
Population Mitochondria Different-Phenotype (%) [11]: 70%
Population Mitotic Cells (%) [11]: 13%
Population Normal (%) [11]: 63%
Population Pyknosed Nuclei (%) [11]: 25%
Population Tubulin-Different-Phenotype (%) [11]: 70%
Total Cell Count [11]: 139
Population Apoptotic (%) [12]: 90%
Population Fragmented Nuclei (%) [12]: 37%
Population Healthy Nuclei (%) [12]: 52%
Population Hoechst High Intensity Objects (%) [12]: 45%
Population Membrane Permeable-Phenotype (%) [12]: 0%
Population Mitochondria Different-Phenotype (%) [12]: 85%
Population Mitotic Cells (%) [12]: 9%
Population Normal (%) [12]: 54%
Population Pyknosed Nuclei (%) [12]: 9%
Population Tubulin-Different-Phenotype (%) [12]: 88%
Total Cell Count [12]: 214
